From ChEMBL document CHEMBL4138189, “Role of the Benzodioxole Group in the Interactions between the Natural Alkaloids Chelerythrine and Coptisine and the Human Telomeric G-Quadruplex DNA. A Multiapproach Investigation” (J Nat Prod, 2017) come the findings set out here.

Experiment [1] addresses Quadruplex DNA. As to the kind of experiment: Displacement of thiazole orange from wild-type telomeric 22 H2 G-quadruplex DNA (unknown origin) in presence of KCl by fluorescent intercalator displacement assay. The experiment is classed as nucleic-acid assay. A digest of the protocol:
(§1)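 Target DNA (0.62 μM) was mixed with thiazole orange (1.24 μM) in 10 mM Tris, 50 mM KCl, pH 7.5, at 25 °C and titrated with compound. Fluorescence was excited at 501 nm and read at 520–680 nm. Displacement = 100 − (F/F0 × 100); EC50 was taken from displacement versus concentration. Each titration was run at least in triplicate.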

Experiment [2] deals with Quadruplex DNA. The experiment in a line: Binding affinity to wild-type telomeric 22 H2 G-quadruplex DNA (unknown origin) assessed as increase in positive cotton effect at 295 nm at 40 to 80 uM in presence of KCl by electronic circular dichorism spectra analysis. Type of experiment: nucleic-acid assay. A digest of the protocol:
(§2)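 DNA annealed at 4 μM (strand concentration) in 10 mM Tris, 50 mM KCl, pH 7.5, with or without 40% MPD. ECD spectra were read at 230–350 nm in a 10 mm cell under Peltier temperature control, without ligand and with increasing ligand (0–80 μM). Cotton effects were converted to mean residue ellipticity.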

Experiment [3] deals with Quadruplex DNA. The experiment in a line: Stabilization of 5'Dabcyl/3'FAM labeled human telomeric sequence G-quadruplex DNA assessed as change in melting temperature at 5 uM in presence of KCl by fluorescence assay. Type of experiment: nucleic-acid assay. A digest of the protocol: (§3)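 Labelled telomeric DNA, 0.25 μM strand, in 10 mM LiOH, pH 7.5 (H3PO4), 50 mM KCl, with increasing ligand. Samples were heated and cooled over 25–95 °C at 0.1 °C/s, held 5 min at 30 °C, then heated to 95 °C at 1 °C/min. Fluorescence excited at 488 nm, read at 520 nm. Tm from first derivative of melting profile; at least triplicate, errors ±0.3 °C.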

Experiment [4] concerns Calf thymus DNA. The experiment in a line: Stabilization of calf thymus DNA assessed as change in melting temperature at 5 uM by fluorescence assay. The following applies: Bos taurus. Type of experiment: nucleic-acid assay.
The test system of experiment [5] is Quadruplex DNA. The experiment in a line: Binding affinity to telomeric 22 H1 G-quadruplex DNA (unknown origin) assessed as decrease in positive cotton effect at 260 nm at 40 to 80 uM by electronic circular dichorism spectra analysis. The experiment is classed as nucleic-acid assay. A digest of the protocol: as §2
The target of experiment [6] is Quadruplex DNA. The experiment in a line: Displacement of thiazole orange from telomeric 22 H1 G-quadruplex DNA (unknown origin) in presence of KCl by fluorescent intercalator displacement assay. The experiment is classed as nucleic-acid assay. A digest of the protocol: as §1
The test system of experiment [7] is Calf thymus DNA. As to the kind of experiment: Binding affinity to calf thymus DNA up to 80 uM in presence of KCl by electronic circular dichorism spectra analysis. Type of experiment: nucleic-acid assay. The following applies: Bos taurus. A digest of the protocol:
as §2

Experiment [8] concerns Quadruplex DNA. As to the kind of experiment: Binding affinity to wild-type telomeric 22 H2 G-quadruplex DNA (unknown origin) assessed as decrease in positive cotton effect at 260 nm at 40 to 80 uM in presence of KCl by electronic circular dichorism spectra analysis. The experiment is classed as nucleic-acid assay. A digest of the protocol: as §2
For experiment [9], the system named is Quadruplex DNA. The experiment in a line: Stabilization of 5'Dabcyl/3'FAM labeled human telomeric sequence G-quadruplex DNA assessed as change in melting temperature up to 30 uM in presence of KCl by fluorescence assay. Type of experiment: nucleic-acid assay. A digest of the protocol:
as §3

Experiment [10] deals with Quadruplex DNA. As to the kind of experiment: Binding affinity to telomeric 22 H1 G-quadruplex DNA (unknown origin) assessed as increase in positive cotton effect at 295 nm at 40 to 80 uM by electronic circular dichorism spectra analysis. Type of experiment: nucleic-acid assay. A digest of the protocol:
as §2

A short description of experiment [11]: Selectivity ratio of EC50 for displacement of thiazole orange from wild-type telomeric 22 H2 G-quadruplex DNA (unknown origin) to EC50 for displacement of thiazole orange from telomeric 22 H1 G-quadruplex DNA (unknown origin). A digest of the protocol: as §1
The subject of experiment [12] is Calf thymus DNA. The experiment in a line: Binding affinity to calf thymus DNA in presence of KCl by UV-spectra analysis. The experiment is classed as nucleic-acid assay. The following applies: Bos taurus.
Experiment [13] has as its system Quadruplex DNA. As to the kind of experiment: Binding affinity to telomeric 12 G-quadruplex DNA (unknown origin) assessed as increase in cotton effect amplitude up to 10 fold excess DNA concentration in presence of MPD by electronic circular dichorism spectra analysis. Type of experiment: nucleic-acid assay.

The source made the active and inactive calls. No cut-off for these calls is given here.

Take `c1c2c(cc3c1OCO3)-c1cc3ccc4c(c3c[n+]1CC2)OCO4` [COPTISINE]: the EC50 was 5.93 µM on Quadruplex DNA [1] and 12 µM at Quadruplex DNA [6]. In addition, the outcome with Quadruplex DNA [2], with Quadruplex DNA [3], with Quadruplex DNA [5], with Calf thymus DNA [7], with Quadruplex DNA [8] and in the experiment on Quadruplex DNA [9] was Active. For the same compound, the result in the experiment on Quadruplex DNA [10], in the experiment with Calf thymus DNA [12] and in the experiment with Quadruplex DNA [13] was Active. For the same compound, the result with Calf thymus DNA [4] was inactive. For the same compound, in [11], the Ratio EC50 was found to be 2.
Take `COc1ccc2c(c[n+](C)c3c4cc5c(cc4ccc23)OCO5)c1OC` [CHELERYTHRINE]: the EC50 on Quadruplex DNA [1] was found to be 3.75 µM; at Quadruplex DNA [6], 2.59 µM. The result in the experiment on Quadruplex DNA [2], with Quadruplex DNA [3], in the experiment on Quadruplex DNA [5], in the experiment on Calf thymus DNA [7], with Quadruplex DNA [8] and with Quadruplex DNA [9] was Active. For the same compound, the outcome with Quadruplex DNA [10] and in the experiment with Calf thymus DNA [12] was Active. Besides, the result with Calf thymus DNA [4] was inactive. Moreover, the Ratio EC50 in experiment [11] was 0.7.
